Published values pooled from the literature.
gyrB: DNA gyrase subunit B (gyrB, Escherichia coli, UniProt P0AES6)
CA9: Carbonic anhydrase 9 (CA9, Homo sapiens, UniProt Q16790)
Melanocortin receptor 5: Melanocortin receptor 5 (Mus musculus, UniProt P41149)
PKN1: Serine/threonine-protein kinase N1 (PKN1, Homo sapiens, UniProt Q16512)
Adora1: Adenosine receptor A1 (Adora1, Rattus norvegicus, UniProt P25099)
GRM4: Metabotropic glutamate receptor 4 (GRM4, Homo sapiens, UniProt Q14833)

| Compound | target | read-out | mode | technique | setting | endpoint | result |
| --- | --- | --- | --- | --- | --- | --- | --- |
| CNc1cccc2cc(C(=O)NCc3cccc(C(=O)O)c3)c(=O)[nH]c12 | gyrB | binding | – | ITC | – | Kd | 390 nM |
| NS(=O)(=O)c1cccc(NC(=O)CCN2CCC(c3cccc4[nH]ccc34)CC2)c1 | CA9 | enzyme activity | inhibitor | – | – | IC50 | 11000 nM |
| CNc1cccc2cc(C(=O)Nc3cccc(CC(=O)O)c3)c(=O)[nH]c12 | gyrB | binding | – | ITC | – | Kd | 37 nM |
| N=C(N)NCCC[C@H](NC(=O)[C@H](CC(=O)O)NC(=O)[C@H](Cc1c[nH]c2ccccc12)NC(=O)[C@H](CCCNC(=N)N)NC(=O)[C@H](Cc1ccccc1)NC(=O)[C@@H](N)Cc1c[nH]cn1)C(=O)N[C@@H](Cc1ccccc1)C(=O)NCC(=O)O | Melanocortin receptor 5 | reporter gene | agonist | – | – | EC50 | 760 nM |
| CNc1cccc2cc(C(=O)Nc3ccc(CC(=O)O)cc3)c(=O)[nH]c12 | gyrB | binding | – | ITC | – | Kd | 4.7 nM |
| CCCCNc1ncc2c(-c3ccc(CN4CCN(C)CC4)cc3)cn([C@H]3CC[C@H](O)CC3)c2n1 | PKN1 | enzyme activity | inhibitor | – | – | IC50 | 53 nM |
| CCCCn1c(=O)c2[nH]c(C34CC5CC(CC3C5)C4)nc2n(CCCO)c1=O | Adora1 | ligand displacement | – | radioligand | cell membranes | Ki | 0.368 nM |
| N=C(N)NCCC[C@H](NC(=O)[C@H](CC(=O)O)NC(=O)[C@H](Cc1c[nH]c2ccccc12)NC(=O)[C@@H](N)CCCNC(=N)N)C(=O)N[C@@H](Cc1ccccc1)C(=O)NCC(=O)O | Melanocortin receptor 5 | reporter gene | agonist | – | – | EC50 | > 100000 nM |
| O=C(Nc1ccc(N2C(=O)c3ccccc3C2=O)c(Cl)c1)c1ncccc1O | GRM4 | calcium signal | agonist | – | – | EC50 | 130 nM |
| CC(C)CCCC(C)N1CCCn2c1nc1c2c(=O)n(C)c(=O)n1C (centres unmarked) | Adora1 | ligand displacement | – | radioligand | cell membranes | Ki | 7690 nM |
| Cc1cc(Nc2nc(N[C@@H](C)c3ccc(F)cc3)c(C#N)cc2F)n[nH]1 | PKN1 | enzyme activity | inhibitor | – | – | IC50 | 213 nM |
| CCC(C)N1CCCn2c1nc1c2c(=O)n(C)c(=O)n1C (centres unmarked) | Adora1 | ligand displacement | – | radioligand | cell membranes | Ki | ≥ 25000 nM |
| CC(NC(=O)C(C)N1CCN(C(=O)c2cccc(O)c2)CC1)c1ccc(S(N)(=O)=O)cc1 (centres unmarked) | CA9 | enzyme activity | inhibitor | – | – | IC50 | 750 nM |
| N=C(N)NCCC[C@H](NC(=O)[C@@H](N)CC(=O)O)C(=O)N[C@@H](Cc1ccccc1)C(=O)O | Melanocortin receptor 5 | reporter gene | agonist | – | – | EC50 | > 100000 nM |
| CC(=O)Nc1cccc2c1CC(C)N2Cc1ccoc1C(=O)Nc1ccc(S(N)(=O)=O)cc1 (centres unmarked) | CA9 | enzyme activity | inhibitor | – | – | IC50 | 37.2 nM |
| CN1CCCn2c1nc1c2c(=O)n(C)c(=O)n1C | Adora1 | ligand displacement | – | radioligand | cell membranes | Ki | > 25000 nM |
| Cc1cccnc1C(=O)Nc1ccc(N2C(=O)c3ccccc3C2=O)c(Cl)c1 | GRM4 | calcium signal | agonist | – | – | EC50 | > 10000 nM |
| Cc1cnc(-c2ccc(-c3ccc(NC(=O)Nc4c(F)cc(F)cc4F)cc3F)c3c2C(=O)NC3)[nH]1 | Serine/threonine-protein kinase 26 (STK26, Homo sapiens, UniProt Q9P289) | binding | – | competition with immobilised ligand | – | Kd | 8.2 nM |

| Compound | target | read-out | mode | technique | setting | endpoint | result |
| --- | --- | --- | --- | --- | --- | --- | --- |
| CSCC[C@H](N)C(=O)NCC(=O)N[C@@H](Cc1c[nH]cn1)C(=O)N[C@@H](Cc1ccccc1)C(=O)N[C@@H](CCCNC(=N)N)C(=O)N[C@@H](Cc1c[nH]c2ccccc12)C(=O)N[C@@H](CC(=O)O)C(=O)N[C@@H](CCCNC(=N)N)C(=O)N[C@@H](Cc1ccccc1)C(=O)NCC(=O)O | Melanocortin receptor 5 | reporter gene | agonist | – | – | EC50 | 94 nM |
| CC(C)NC[C@@H](C(=O)N1CCN(c2ncnc3c2[C@H](C)C[C@H]3O)CC1)c1ccc(Cl)cc1 | PKN1 | enzyme activity | inhibitor | – | – | IC50 | 30 nM |
| O=C(O)c1cccc(CCNC(=O)c2cc3ccccc3[nH]c2=O)c1 | gyrB | binding | – | ITC | – | Kd | 1400 nM |
| N=C(N)NCCC[C@H](NC(=O)[C@H](CC(=O)O)NC(=O)[C@H](Cc1c[nH]c2ccccc12)NC(=O)[C@H](CCCNC(=N)N)NC(=O)[C@H](Cc1ccccc1)NC(=O)[C@H](Cc1c[nH]cn1)NC(=O)CN)C(=O)N[C@@H](Cc1ccccc1)C(=O)NCC(=O)O | Melanocortin receptor 5 | reporter gene | agonist | – | – | EC50 | 290 nM |
| NS(=O)(=O)c1ccc(C(=O)N2CCCC(CNc3ccc(Cl)cc3)C2)cc1Cl (centres unmarked) | CA9 | enzyme activity | inhibitor | – | – | IC50 | 206 nM |
| C=CCN1CCCn2c1nc1c2c(=O)n(C)c(=O)n1C | Adora1 | ligand displacement | – | radioligand | cell membranes | Ki | 4400 nM |
| N=C(N)NCCC[C@H](NC(=O)[C@H](CC(=O)O)NC(=O)[C@H](Cc1c[nH]c2ccccc12)NC(=O)[C@H](CCCNC(=N)N)NC(=O)[C@@H](N)Cc1ccccc1)C(=O)N[C@@H](Cc1ccccc1)C(=O)O | Melanocortin receptor 5 | reporter gene | agonist | – | – | EC50 | 6730 nM |
| O=C(O)c1cccc(NC(=O)c2cc3ccccc3[nH]c2=O)c1 | gyrB | binding | – | ITC | – | Kd | 7000 nM |
| NS(=O)(=O)c1ccc(NC(=O)C(Cc2c[nH]c3ccccc23)NC(=O)c2cccs2)cc1 (centres unmarked) | CA9 | enzyme activity | inhibitor | – | – | IC50 | 37.2 nM |
| COc1ccc(-c2nsc(NC(=O)[C@@H]3C[C@H]3C)c2C)cc1 | Metabotropic glutamate receptor 1 (GRM1, Homo sapiens, UniProt Q13255) | calcium signal | agonist | – | – | EC50 | > 25000 nM |
| CCCN1CCCn2c1nc1c2c(=O)n(C)c(=O)n1C | Adora1 | ligand displacement | – | radioligand | cell membranes | Ki | 3870 nM |
| NS(=O)(=O)c1ccc(NC(=O)NCc2cccc(NC(=O)C3CC3)c2)cc1 | CA9 | enzyme activity | inhibitor | – | – | IC50 | 55 nM |
| CSCC[C@H](NC(=O)[C@@H](NC(=O)[C@@H](N)Cc1ccc(O)cc1)C(C)C)C(=O)NCC(=O)N[C@@H](Cc1c[nH]cn1)C(=O)N[C@@H](Cc1ccccc1)C(=O)N[C@@H](CCCNC(=N)N)C(=O)N[C@@H](Cc1c[nH]c2ccccc12)C(=O)N[C@@H](CC(=O)O)C(=O)N[C@@H](CCCNC(=N)N)C(=O)O | Melanocortin receptor 5 | reporter gene | agonist | – | – | EC50 | 62 nM |
| NS(=O)(=O)c1ccc(NC(=O)COC(=O)c2ccccc2Nc2cccc(C(F)(F)F)c2)cc1 | CA9 | enzyme activity | inhibitor | – | – | IC50 | 87 nM |
| N=C(N)NCCC[C@H](NC(=O)[C@H](CC(=O)O)NC(=O)[C@H](Cc1c[nH]c2ccccc12)NC(=O)[C@H](CCCNC(=N)N)NC(=O)[C@H](Cc1ccccc1)NC(=O)[C@@H](N)Cc1c[nH]cn1)C(=O)N[C@@H](Cc1ccccc1)C(=O)O | Melanocortin receptor 5 | reporter gene | agonist | – | – | EC50 | 1870 nM |
| CNc1cccc2cc(C(=O)NCCc3ccc(C(=O)O)cc3)c(=O)[nH]c12 | gyrB | binding | – | ITC | – | Kd | 23 nM |
| NS(=O)(=O)c1cc(C(=O)Nc2ccc(NC(=O)CCN3CCCCC3)cc2)ccc1Cl | CA9 | enzyme activity | inhibitor | – | – | IC50 | 160 nM |
